The results in this text go back to ChEMBL document CHEMBL2417413, “Synthesis and biological evaluation of 1,7,8,8a-tetrahydro-3H-oxazolo[3,4-a]pyrazin-6(5H)-ones as antitumoral agents” (Bioorg Med Chem, 2013).

The source made the active and inactive calls. No cut-off for these calls is given here.

As usually defined, the IC50 is the concentration needed to halve the response being measured.

In test [1] the test system is 8305C. Briefly: Cytotoxicity against human 8305C cells assessed as reduction in cell viability after 24 hrs by MTT assay. It is filed as functional, cell-based. In a few lines:
(§1)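 Cells seeded at 6 × 10^5 per well and exposed to 5–100 µM for 24 h at 37 °C in 5% CO2. Then 0.5% MTT in PBS (pH 7.4) was added for 1 h, supernatant replaced with DMSO, and OD read at 570 nm. IC50 was read graphically from dose-effect curves. Values are mean ± SD of four independent experiments, each run in triplicate.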
In general terms: Tetrazolium dyes change colour on reduction, which living cells bring about.

For test [2], the system named is FTC-133. The test is described as follows: Cytotoxicity against human FTC-133 cells assessed as reduction in cell viability after 24 hrs by MTT assay. The test is classed as functional, cell-based. The conditions noted are these: FTC-133, 24 h. The method, boiled down: as §1
The subject of test [3] is 8305C. Briefly: Induction of apoptosis in human 8305C cells assessed as caspase-3 activation at 50 uM after 24 hrs by fluorescence microscopic analysis (reference value: 3.22 +/- 1%). It is filed as functional.
The test system of test [4] is 8305C. The test is described as follows: Cytotoxicity against human 8305C cells assessed as reduction in cell viability at 50 uM after 24 hrs by MTT assay. The test is classed as functional, cell-based. The method, boiled down: (§2)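 Cultures were treated at 50 µM for 24 h at 37 °C in 5% CO2 alongside untreated controls. Viability was read by MTT reduction (0.5% MTT in PBS pH 7.4, 1 h), with formazan dissolved in DMSO and OD measured at 570 nm.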

Test [5] concerns FTC-133. Briefly: Induction of apoptosis in human FTC-133 cells assessed as DNA fragmentation at 50 uM after 24 hrs by SYBR green-1 staining-based electrophoretic analysis. It is filed as functional, cell-based. The method, boiled down:
(§3)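 After 24 h of treatment, DNA was extracted from untreated and treated cells. Fragments were separated on a 2% agarose gel with SYBR Green I staining, and GAPDH-1 served as the reference gene.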

Test [6] has as its system FTC-133. Briefly: Induction of apoptosis in human FTC-133 cells assessed as caspase-3 activation at 50 uM after 24 hrs by fluorescence microscopic analysis (reference value: 2.51 +/- 1%). It is filed as functional.
Test [7] concerns FTC-133. Briefly: Cytotoxicity against human FTC-133 cells assessed as reduction in cell viability at 50 uM after 24 hrs by MTT assay. It is filed as functional, cell-based. In a few lines:
as §2

The test system of test [8] is 8305C. The test is described as follows: Induction of apoptosis in human 8305C cells assessed as DNA fragmentation at 50 uM after 24 hrs by SYBR green-1 staining-based electrophoretic analysis. It is filed as functional, cell-based. In a few lines:
as §3

As to `O=C1CN2/C(=N/c3ccc4ccc5cccc6ccc3c4c56)OCC2CN1c1ccccc1` (configuration not stated), the IC50 is 80.3 µM in the test on 8305C [1] and 74.2 µM in the test with FTC-133 [2]. For the same compound, the Activity in the test with 8305C [3] was 18.24%; in the test with FTC-133 [6], 29.3%. Also, the result in the test with 8305C [4], in the test on FTC-133 [5], in the test with FTC-133 [7] and in the test with 8305C [8] was Active.
For `O=C1CN2/C(=N/c3ccccc3)OCC2CN1C1CCCCC1` (configuration not stated), the IC50 amounted to 70.7 µM in the test on 8305C [1] and 50 µM with FTC-133 [2]. Moreover, the Activity in the test on 8305C [3] was 75.88%; in the test with FTC-133 [6], 88.68%. Moreover, the outcome in the test with 8305C [4], in the test with FTC-133 [5], with FTC-133 [7] and in the test with 8305C [8] was Active.
Regarding `O=C1CN2/C(=N/c3cccc4ccccc34)OCC2CN1C1CCCCC1` (configuration not stated), the IC50 with 8305C [1] was 61 µM; in the test on FTC-133 [2], 44.8 µM. The Activity is 78.56% in the test on 8305C [3] and 90.56% in the test with FTC-133 [6]. The result in the test with 8305C [4], in the test on FTC-133 [5], in the test on FTC-133 [7] and in the test with 8305C [8] was Active.
Take `O=C1CN2/C(=N/c3ccc4ccc5cccc6ccc3c4c56)OCC2CN1C1CCCCC1` (configuration not stated): the IC50 with 8305C [1] was 68.5 µM; in the test on FTC-133 [2], 48.3 µM. Further, the Activity in the test with 8305C [3] is listed as 68.3%; in the test with FTC-133 [6], 89.24%. Also, the outcome in the test on 8305C [4], with FTC-133 [5], in the test with FTC-133 [7] and in the test with 8305C [8] was Active.
